The results in this text go back to paper PMC7165017 (Inorganic chemistry, 2019).

Where two headings read alike, the source gives them in different places.

The nature of data set [1]: Solution stability study by 1H NMR. The class given is physicochemical. Conditions: DMSO-d6/phosphate buffer 3:7 (v/v), within 12 h. The method, boiled down:
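Complexes were monitored by 1H NMR in DMSO-d6 or DMF-d7 mixed 1:9 (v/v) with degassed 20 mM phosphate buffer (pD 7.4, 4 mM NaCl). Spectra were taken at 25 °C at time points up to 24 h. Free ligands were monitored in DMSO-d6/phosphate buffer 3:7 (v/v).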

Data set [2] has as its system microtubule network in MDA-MB-231 cells. In words: Immunofluorescence study of microtubule network disruption. The class given is cell-based, human. As to conditions: 12 h; cisplatin 50 μM, colchicine 100 nM (controls). The method, boiled down: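 5 × 10^4 MDA-MB-231 cells were grown on glass coverslips for 48 h, then treated 12 h (vehicle 0.1% DMSO). Fixation used 4% paraformaldehyde for 10 min and 100 mM glycine quench, followed by 3% BSA/PBST block for 20 min. Rabbit monoclonal anti-α-tubulin (1:400, 2 h) was followed by AlexaFluor 488 anti-rabbit (1:1000, 2 h, dark) and DAPI mount. Confocal imaging used a 63× objective. Microtubule-network perimeter was averaged over ≥10 treated versus ≥10 untreated cells and expressed as relative perimeter.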

The test system of the next data set is MDA-MB-231 cells. In words: MTT cell viability assay, MDA-MB-231. It counts as cell-based, human. The method, boiled down: (§1)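 Media: Hep G2 in MEM, MIA PaCa-2 in DMEM, MDA-MB-231 in DMEM/F-12, each with 10% FBS and antibiotics. Cells were seeded at 6 × 10^3 per well and kept 48 h at 37 °C, 5% CO2. Medium was renewed, then compound was added (DMSO ≤0.2%, vehicle-matched) for 48 h in triplicate wells. MTT (1 mg mL−1) ran 3 h; formazan was dissolved in DMSO and read at 595 nm versus untreated wells. IC50 came from a four-parameter variable-slope fit, ≥3 independent experiments. Hypoxic MDA-MB-231 cells were kept at 1.5% O2 for ≥2 passages beforehand.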
In general terms: Tetrazolium dyes change colour on reduction, which living cells bring about.

In the next data set the test system is MIA PaCa-2 cells. Nature of the data set: MTT cell viability assay, MIA PaCa-2. It counts as cell-based, human. Conditions: read-out: IC50 ± SD, MIA PaCa-2, 48 h, normoxia (∼15% O2). The method, boiled down:
as §1

A further data set has as its system Hep G2 cells. Nature of the data set: MTT cell viability assay, Hep G2. The class given is cell-based, human. Conditions: read-out: IC50 ± SD, Hep G2, 48 h, normoxia (∼15% O2). The method, boiled down: as §1

For `COc1cccc(C=Nc2cc(OC)c(OC)c(OC)c2)c1O` [Complex L3, 2-Methoxy-6-{[(3,4,5-trimethoxyphenyl)imino]-methyl}phenol], the “hydrolysis of ligand into amine and aldehyde” value in data set [1] is recorded as roughly 80%.
As for `COc1cc(N=Cc2ccccc2O)cc(OC)c1OC` [Complex L1, 2-{[(3,4,5-Trimethoxyphenyl)imino]-methyl}phenol], the “hydrolysis of ligand into amine and aldehyde” value in data set [1] is on record as roughly 80%.
For `COc1cc2c(c(OC)c1OC)-c1ccc(OC)c(=O)cc1[C@@H](NC(C)=O)CC2` [colchicine, reference compound], the “disruption of the microtubule network” value in data set [2] is on record as “exhibited microtubule network damage”.
As to `[NH2][Pt]([NH2])([Cl])[Cl]` [CDDP, cisplatin, reference compound], the IC50 came out at 37.8 ± 2.3 µM in the data set with MDA-MB-231 cells (read-out: IC50 ± SD, MDA-MB-231 (hypo), 48 h, hypoxia (1.5% O2)); 37.2 ± 2.5 µM with MDA-MB-231 cells (read-out: IC50 ± SD, MDA-MB-231, 48 h, normoxia (∼15% O2)); 31.8 ± 4.8 µM in the data set with MIA PaCa-2 cells; 14.3 ± 0.8 µM in the data set on Hep G2 cells. Moreover, the “disruption of the microtubule network” value in data set [2] is given as “did not observe any disruption of the microtubule formation”.

Broadly, the IC50 is the concentration needed to halve the response being measured.
